The source made the active and inactive calls. How the calls were made is not given here.
How the values were obtained:
[1] = Cytotoxicity against human MT4 cells after 96 hrs by MTT assay; type: cell-based; conditions: MT4 cells
Outline: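 Exponentially growing MT-4 cells at 1 × 10^5 cells/mL in RPMI-1640 with 10% FCS, exposed to serial compound dilutions at 37 °C, 5% CO2. Viability by MTT after 96 h; CC50 is the concentration reducing viability of mock-infected cells by 50%.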

[2] = system: Vesicular stomatitis virus; assay: Antiviral activity against VSV Indiana lab infected in african green monkey Vero cells after 2 days by plaque reduction assay; type: functional, organism-based
[3] = system: Coxsackievirus B2; assay: Antiviral activity against Human coxsackievirus B2 Ohio-1 infected in african green monkey Vero cells after 3 days by plaque reduction assay; type: functional, organism-based, Coxsackievirus B2 (strain Ohio-1); conditions: Enterovirus B, Vero, 72 h
Outline: (§1)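 Plaque reduction assay. Vero 76 cells at 2 × 10^5/well, grown overnight to confluence in D-MEM with 10% FBS. Infected 2 h with 50–100 PFU/well, unadsorbed virus removed. Overlay of D-MEM with 1% inactivated FBS and 0.75% methylcellulose, with or without serial compound dilutions. Incubated at 37 °C for 3 days (HSV-1 KOS, CVB-2 Ohio-1) or 5 days (RSV A2). Fixed and stained with crystal violet in 50% ethanol; plaques counted; EC50 by linear regression.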

[4] = Cytotoxicity against african green monkey Vero cells; type: cell-based; conditions: chlorocebus sabaeus
Outline: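 Vero 76 monolayers exposed to serial compound dilutions, run in parallel on the same 24-well plates as the plaque-reduction assays. CC50 is the concentration reducing viability of mock-infected cells by 50%.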

[5] = system: Human alphaherpesvirus 1; assay: Antiviral activity against HSV1 KOS infected in african green monkey Vero cells after 3 days by plaque reduction assay; type: functional, organism-based; conditions: Human alphaherpesvirus 1, KOS, 72 h; outline: as §1
[6] = system: Poliovirus 1; assay: Antiviral activity against Polio virus type1 Sabin strain Chat infected in african green monkey Vero cells after 2 days by plaque reduction assay; type: functional, organism-based, Human poliovirus 1 strain Sabin; conditions: Enterovirus C, 48 h
[7] = Cytotoxicity against BHK cells after 48 to 96 hrs by MTT assay; type: cell-based, Mesocricetus auratus; conditions: hamster
Outline: (§2)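 Cell seeding: MDBK at 6 × 10^5 cells/mL in MEM-E with 10% horse serum and 1 mM Na pyruvate; BHK at 1 × 10^6 cells/mL in MEM-E with 10% FBS. Serial compound dilutions, 37 °C, 5% CO2. Viability of mock-infected cells by MTT after 48–96 h; CC50 is the concentration reducing viability by 50%.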

[8] = system: Bovine viral diarrhea virus 1; assay: Antiviral activity against Bovine viral diarrhea virus NADL infected in MDBK cells assessed as protection from virus-induced cytopathogenicity after 3 to 4 days by MTT method; type: functional, organism-based, Bovine viral diarrhea virus 1-NADL; conditions: Bovine viral diarrhea virus isolates and strains, MDBK
Outline: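 Cytopathogenicity protection assay. MDBK cells at 3 × 10^4/well, grown overnight to confluence. Infected with BVDV NADL at m.o.i. 0.01 in MEM-E with 0.5% inactivated FBS, 1 mM Na pyruvate and 1% kanamycin. Serial compound dilutions added after 1 h. After 3–4 days at 37 °C, viability read by MTT; EC50 is the concentration giving 50% protection.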

[9] = system: Yellow fever virus; assay: Antiviral activity against Yellow fever virus 17D infected in BHK cells assessed as protection from virus-induced cytopathogenicity after 3 to 4 days by MTT method; type: functional, organism-based
[10] = system: Human immunodeficiency virus 1; assay: Antiviral activity against HIV1 3B infected in human MT4 cells assessed as protection from virus-induced cytopathogenicity after 4 days by MTT method; type: functional, organism-based
Outline: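 MT-4 cells, 1 × 10^4/well in RPMI with or without serial compound dilutions, infected with HIV-1 IIIB, 100 CCID50 (m.o.i. 0.01). Protection from virus-induced cytopathogenicity read by MTT.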

[11] = Cytotoxicity against MDBK cells after 48 to 96 hrs by MTT assay; type: cell-based, Bos taurus; conditions: cattle, MDBK cells; outline: as §2
[12] = system: Respiratory syncytial virus; assay: Antiviral activity against RSV A2 infected in african green monkey Vero cells after 5 days by plaque reduction assay; type: functional, organism-based; outline: as §1

## O=C(CN1CCOCC1)Nc1ccc(-c2nc3cc(C(F)(F)F)ccc3[nH]2)cc1
[1]
  CC50 at 96 h: > 100 µM
[2]
  Activity: inactive
[3]
  EC50: > 100 µM
[4]
  CC50: > 100 µM
[5]
  EC50: > 100 µM
[6]
  EC50: > 100 µM
[7]
  CC50: 86 µM
[8]
  EC50: > 100 µM
[9]
  EC50: > 86 µM
[10]
  Activity: inactive
[11]
  CC50: > 100 µM

## O=C(CNC12CC3CC(CC(C3)C1)C2)Nc1ccc(-c2nc3cc(C(F)(F)F)ccc3[nH]2)cc1
[1]
  CC50 at 96 h: 15 µM
[2]
  Activity: inactive
[3]
  EC50: > 45 µM
[4]
  CC50: 45 µM
[5]
  EC50: 45 µM
[6]
  EC50: > 45 µM
[7]
  CC50: 18 µM
[8]
  EC50: > 23 µM
[9]
  EC50: > 18 µM
[10]
  Activity: inactive
[11]
  CC50: 23 µM

## O=C(Nc1ccc(-c2nc3cc(C(F)(F)F)ccc3[nH]2)cc1)Nc1ccc(-c2nc3cc(C(F)(F)F)ccc3[nH]2)cc1
[1]
  CC50 at 96 h: > 100 µM
[2]
  Activity: inactive
[3]
  EC50: > 100 µM
[4]
  CC50: > 100 µM
[5]
  EC50: > 100 µM
[6]
  EC50: > 100 µM
[7]
  CC50: 17 µM
[8]
  EC50: > 100 µM
[9]
  EC50: > 17 µM
[10]
  Activity: inactive
[11]
  CC50: > 100 µM

## O=c1cnn([C@@H]2O[C@H](CO)[C@@H](O)[C@H]2O)c(=O)[nH]1 (stereo in doubt; form 2) [6-AZAURIDINE]
[3]
  EC50: > 20 µM
[5]
  EC50: > 20 µM
[7]
  CC50: > 100 µM
[8]
  EC50: > 100 µM
[12]; vero
  EC50: 1.2 µM
[9]
  EC50: 26 µM
[11]
  CC50: > 100 µM

## O=C(CN1CCSCC1)Nc1ccc(-c2nc3cc(C(F)(F)F)ccc3[nH]2)cc1
[1]
  CC50 at 96 h: 6 µM
[2]
  Activity: inactive
[3]
  EC50: > 100 µM
[4]
  CC50: > 100 µM
[5]
  EC50: > 100 µM
[6]
  EC50: > 100 µM
[7]
  CC50: > 100 µM
[8]
  EC50: > 100 µM
[9]
  EC50: > 100 µM
[10]
  Activity: inactive
[11]
  CC50: > 100 µM

## O=C(CN1CCCCC1)Nc1ccc(-c2nc3cc(C(F)(F)F)ccc3[nH]2)cc1
[1]
  CC50 at 96 h: 6 µM
[2]
  Activity: inactive
[3]
  EC50: 9 µM
[4]
  CC50: 31 µM
[5]
  EC50: > 31 µM
[6]
  EC50: > 31 µM
[7]
  CC50: 12 µM
[8]
  EC50: 2 µM
[9]
  EC50: > 12 µM
[10]
  Activity: inactive
[11]
  CC50: 6 µM

## O=C(CN1CCCC1)Nc1ccc(-c2nc3ccccc3[nH]2)cc1
[1]
  CC50 at 96 h: 40 µM
[2]
  Activity: inactive
[3]
  EC50: 11 µM
[4]
  CC50: > 100 µM
[5]
  EC50: > 100 µM
[6]
  EC50: 90 µM
[7]
  CC50: 55 µM
[8]
  EC50: 10 µM
[9]
  EC50: 19 µM
[10]
  Activity: inactive
[11]
  CC50: 70 µM

## COc1c(C)c2c(c(O)c1C/C=C(\C)CCC(=O)O)C(=O)OC2 [MYCOPHENOLIC ACID]
[3]
  EC50: > 13 µM
[4]
  CC50: ≥ 13 µM
[5]
  EC50: > 13 µM
[6]
  EC50: > 13 µM
[7]
  CC50: > 100 µM
[8]
  EC50: > 42 µM
[12]; human respiratory syncytial virus, A2, Vero, 120 h
  EC50: 0.6 µM
[9]
  EC50: > 100 µM

## O=C(CN1CCN(c2ccccc2)CC1)Nc1ccc(-c2nc3cc(C(F)(F)F)ccc3[nH]2)cc1
[1]
  CC50 at 96 h: 0.9 µM
[2]
  Activity: inactive
[3]
  EC50: > 100 µM
[4]
  CC50: > 100 µM
[5]
  EC50: > 100 µM
[6]
  EC50: > 100 µM
[7]
  CC50: > 100 µM
[8]
  EC50: > 32 µM
[9]
  EC50: > 100 µM
[10]
  Activity: inactive
[11]
  CC50: 32 µM

## O=C(O)CCC(=O)Nc1ccc(-c2nc3cc(C(F)(F)F)ccc3[nH]2)cc1
[1]
  CC50 at 96 h: > 100 µM
[2]
  Activity: inactive
[3]
  EC50: > 100 µM
[4]
  CC50: > 100 µM
[5]
  EC50: > 100 µM
[6]
  EC50: > 100 µM
[7]
  CC50: > 100 µM
[8]
  EC50: > 100 µM
[9]
  EC50: > 100 µM
[10]
  Activity: inactive
[11]
  CC50: > 100 µM

## O=C(CCl)Nc1ccc(-c2nc3cc(C(F)(F)F)ccc3[nH]2)cc1
[1]
  CC50 at 96 h: 5 µM
[2]
  Activity: inactive
[3]
  EC50: 24 µM
[4]
  CC50: 35 µM
[5]
  EC50: > 35 µM
[6]
  EC50: > 35 µM
[7]
  CC50: 22 µM
[8]
  EC50: > 17 µM
[9]
  EC50: > 22 µM
[10]
  Activity: inactive
[11]
  CC50: 17 µM

## O=C(CN1CCCCC1)Nc1ccc(-c2nc3ccccc3[nH]2)cc1
[1]
  CC50 at 96 h: 31 µM
[2]
  Activity: inactive
[3]
  EC50: 17 µM
[4]
  CC50: > 100 µM
[5]
  EC50: > 100 µM
[6]
  EC50: > 100 µM
[7]
  CC50: 31 µM
[8]
  EC50: 7 µM
[9]
  EC50: > 31 µM
[10]
  Activity: inactive
[11]
  CC50: 18 µM

## CCC(=O)Nc1ccc(-c2nc3ccccc3[nH]2)cc1
[1]
  CC50 at 96 h: 35 µM
[2]
  Activity: inactive
[3]
  EC50: 9 µM
[4]
  CC50: > 100 µM
[5]
  EC50: > 100 µM
[6]
  EC50: 35 µM
[7]
  CC50: ≥ 100 µM
[8]
  EC50: 47 µM
[9]
  EC50: > 100 µM
[10]
  Activity: inactive
[11]
  CC50: > 100 µM

## Nc1ccc(-c2nc3cc(C(F)(F)F)ccc3[nH]2)cc1
[1]
  CC50 at 96 h: 62 µM
[2]
  Activity: inactive
[3]
  EC50: 17 µM
[4]
  CC50: > 100 µM
[5]
  EC50: > 100 µM
[6]
  EC50: 47 µM
[7]
  CC50: 100 µM
[8]
  EC50: 15 µM
[9]
  EC50: > 100 µM
[10]
  Activity: inactive
[11]
  CC50: 82 µM

## CC(=O)Nc1ccc(-c2nc3ccccc3[nH]2)cc1
[1]
  CC50 at 96 h: 100 µM
[2]
  Activity: inactive
[3]
  EC50: 87 µM
[4]
  CC50: > 100 µM
[5]
  EC50: > 100 µM
[6]
  EC50: > 100 µM
[7]
  CC50: > 100 µM
[8]
  EC50: 90 µM
[9]
  EC50: > 100 µM
[10]
  Activity: inactive
[11]
  CC50: > 100 µM

## O=C(CN1CCOCC1)Nc1ccc(-c2nc3ccccc3[nH]2)cc1
[1]
  CC50 at 96 h: 100 µM
[2]
  Activity: inactive
[3]
  EC50: > 100 µM
[4]
  CC50: > 100 µM
[5]
  EC50: > 100 µM
[6]
  EC50: > 100 µM
[7]
  CC50: > 100 µM
[8]
  EC50: > 77 µM
[9]
  EC50: > 100 µM
[10]
  Activity: inactive
[11]
  CC50: 77 µM

Source: ChEMBL document CHEMBL1156237, “Antiviral activity of benzimidazole derivatives. II. Antiviral activity of 2-phenylbenzimidazole derivatives” (Bioorg Med Chem, 2010)
